Assay results from different studies.
Target: Serine/threonine-protein kinase 38 (STK38, Homo sapiens, UniProt Q15208)

C=CC(=O)N1CCC(C(=O)NCC(=O)N2CCN(c3nc(-c4cnc(N)nc4C(F)F)nc(N4CCOCC4)n3)CC2)CC1 — remaining binding (binding, competition with immobilised ligand; 1 µM): 88%
CCOC(=O)c1cc2cc(-c3cc(C(=O)NCc4ccc(C(=O)O)cc4)nn3C)ccc2[nH]1 — remaining binding (cell-free assay, competition with immobilised ligand; 0.1 µM): 95%
COc1cnc(Nc2cccc(S(N)(=O)=O)c2)nc1N1CCN(c2ccccc2)CC1 — remaining binding (binding, competition with immobilised ligand; 1 µM): 78%
C[C@@H]1CCN(c2nccc(-c3cnn4ncccc34)n2)C1 — remaining binding (binding; 1 µM): 72%
FC(F)(F)Oc1cccc(-c2cnc3ccc(-c4ccncc4)nn23)c1 — remaining binding (cell-free assay, competition with immobilised ligand; 5 µM): 80%
Cc1c[nH]c2nccc(Oc3c(F)cc(Nc4cc(Cl)nc(N)n4)cc3F)c12 — remaining binding (cell-free assay, competition with immobilised ligand; 0.1 µM): 89%
COc1ccnn2ncc(-c3ccnc(N(C)C)n3)c12 — remaining binding (binding; 1 µM): 100%
Cc1c(NC(=O)c2cc(C(N)=O)nc3cc(F)ccc23)c(C(F)(F)F)nn1Cc1ccc(C(C)(C)C)cc1 — remaining binding (cell-free assay, competition with immobilised ligand; 1 µM): 93%
CNC(=O)[C@@H]1CC[C@@H](n2c(-c3ccc4cnccc4c3)nc3ccc(C(=O)NCc4cccc(C(N)=O)c4)cc32)C1 — remaining binding (binding, competition with immobilised ligand; 1 µM): 62%
CN(c1nccc(-c2cnn3ncccc23)n1)C1CC1 — remaining binding (binding; 1 µM): 100%
C[C@@]1(Cc2ccc(C#N)cc2)C(=O)N(c2cc(Cl)cc(Cl)c2)c2ncc(C(=O)NC3(c4nc(C5CCC5)no4)CC3)n21 — remaining binding (cell-free assay, competition with immobilised ligand; 1 µM): 100%
O=C(c1ccc(Nc2ncc(Cl)c(-c3cc4ccccc4s3)n2)cc1)N1CCC(N2CCCC2)CC1 — remaining binding (binding, competition with immobilised ligand; 1 µM): 78%
COc1ccc2cc(OCC3(C(=O)O)CN(C(=O)c4ccc(F)cc4)C3)ccc2c1 — remaining binding (cell-free assay, competition with immobilised ligand; 1 µM): 98%
O=C(c1ccc(Nc2nccc(-c3cc4ccccc4s3)n2)cc1)N1CCC(N2CCCC2)CC1 — remaining binding (binding, competition with immobilised ligand; 1 µM): 76%
CN(C)c1nccc(-c2cnc3ncccn23)n1 — remaining binding (binding; 1 µM): 79%
O=C(c1ccc(Nc2ncc(Cl)c(-c3ccc(Cl)s3)n2)cc1)N1CCC(N2CCCC2)CC1 — remaining binding (binding, competition with immobilised ligand; 1 µM): 67%
N[C@@H]1CCN(c2nccc(-c3cnn4ncccc34)n2)C1 — remaining binding (binding; 1 µM): 84%
O=C(NCC1CCOCC1)c1n[nH]cc1NC(=O)c1c(F)cccc1F — remaining binding (binding, competition with immobilised ligand; 1 µM): 84%
COc1ncc2cc3ccccc3nc2c1C#N — remaining binding (cell-free assay, competition with immobilised ligand; 5 µM): 94%
Cc1cnn2ncc(-c3ccnc(N(C)C)n3)c2c1 — remaining binding (binding; 1 µM): 100%
O=C(NCc1ncc(C(F)(F)F)cc1Cl)c1ccc2c(c1)C1(CCS(=O)(=O)CC1)[C@H](C1CC1)N2S(=O)(=O)c1ccc(F)cc1 — remaining binding (cell-free assay, competition with immobilised ligand; 1 µM): 92%
